{"source": "ChEMBL document CHEMBL1151773", "about": "“Synthesis and biological evaluation of amide derivatives of (5,6-dimethoxy-2,3-dihydro-1H-inden-1-yl)acetic acid as anti-inflammatory agents with reduced gastrointestinal ulcerogenecity” (Eur J Med Chem, 2008)", "key": {"Rattus norvegicus [1]": {"test_system": "Rattus norvegicus", "assay": "Antiinflammatory activity in po dosed Wistar rat assessed as inhibition of carrageenan-induced hind paw edema volume administered 60 mins before carrageenan challenge", "assay_type": "functional"}, "Rattus norvegicus [2]": {"test_system": "Rattus norvegicus", "assay": "Gastrointestinal toxicity in Wistar rat assessed as ulcer index at 100 mg/kg, po after 6 hrs", "assay_type": "organism-based", "design": "dose 100 mg/kg, route oral", "conditions": "in vivo", "outline": "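Female Wistar rats, 175±25 g, fasted 24 h, dosed orally once; sacrificed 6 h later by cervical dislocation. Stomach opened along greater curvature, saline-washed, mucosa inspected with a hand lens. Lesions graded I (edema/hyperemia/petechiae), II (hemorrhagic lesions with small erosions), III (deep ulcers); UI = nI + 2nII + 3nIII. Mean ± SEM, n = 6.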"}, "Rattus norvegicus [3]": {"test_system": "Rattus norvegicus", "assay": "Antipyretic activity in Wistar rat assessed as change in LPS-induced rectal temperature at 100 mg/kg, po administered 30 mins before LPS challenge after 3 hrs", "assay_type": "functional", "outline": "(§1)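 Adult female Wistar rats, 170±20 g, fasted 24 h, dosed orally at 09:00; 30 min later E. coli 0111:B4 phenol-extracted LPS in apyrogenic saline given i.p. Rectal temperature by telethermometer probe just before and 1–7 h hourly after LPS; temperature index calculated from these readings. n = 6.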"}, "Mus musculus": {"test_system": "Mus musculus", "assay": "Analgesic activity in Swiss albino mouse assessed as inhibition of acetic acid-induced writhing at 100 mg/kg, po administered 60 mins before acetic acid challenge after 5 to 15 mins relative to control", "assay_type": "functional", "outline": "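Female Swiss albino mice, 20±5 g, fasted overnight with free water access, dosed orally; 1 h later injected i.p. with 1% v/v acetic acid at 0.1 ml/10 g. Writhes (full hind-limb extension) counted for 15 min, starting 5 min after injection; only animals giving 20 or more writhes used. % inhibition = 100(1−Wt/Wc) vs control group mean; six animals per group.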"}, "Rattus norvegicus [4]": {"test_system": "Rattus norvegicus", "assay": "Antiarthritic activity in Freund's complete adjuvant challenged Albino rat model assessed as change in body weight at 100 mg/kg, po administered for 14 days daily once starting a day before adjuvant challenge", "assay_type": "functional", "conditions": "336 h, read-out: INH"}, "Rattus norvegicus [5]": {"test_system": "Rattus norvegicus", "assay": "Antiarthritic activity in Albino rat assessed as inhibition of Freund's complete adjuvant-induced paw volume at 100 mg/kg, po administered for 14 days daily once starting a day before adjuvant challenge measured on day 3", "assay_type": "functional", "outline": "(§2)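 Female albino rats, 160±10 g, six per group, dosed orally once daily for 14 days starting the day before 0.1 ml Freund's complete adjuvant into the right hind paw subplantar surface. Both hind paw volumes, measured up to a mark at the lateral malleolus, taken before and daily after adjuvant.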"}, "Rattus norvegicus [6]": {"test_system": "Rattus norvegicus", "assay": "Antipyretic activity in Wistar rat assessed as change in LPS-induced rectal temperature at 100 mg/kg, po administered 30 mins before LPS challenge after 6 hrs", "assay_type": "functional", "outline": "as §1"}, "Rattus norvegicus [7]": {"test_system": "Rattus norvegicus", "assay": "Antipyretic activity in Wistar rat assessed as change in LPS-induced rectal temperature at 100 mg/kg, po administered 30 mins before LPS challenge after 2 hrs", "assay_type": "functional", "outline": "as §1"}, "Rattus norvegicus [8]": {"test_system": "Rattus norvegicus", "assay": "Gastrointestinal toxicity in Wistar rat assessed as ulcer index at 100 mg/kg, po after 14 days", "assay_type": "organism-based", "design": "dose 100 mg/kg, route oral", "conditions": "in vivo, 336 h", "outline": "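Gastric mucosa examined for ulceration at post-mortem of female albino rats sacrificed at the end of the 14-day once-daily oral dosing in the Freund's adjuvant arthritis study; ulcer index scored per animal. Mean ± SEM, n = 6.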"}, "Rattus norvegicus [9]": {"test_system": "Rattus norvegicus", "assay": "Antiinflammatory activity in Wistar rat assessed as inhibition of carrageenan-induced hind paw edema volume at 100 mg/kg, po administered 60 mins before carrageenan challenge after 1 hr relative to control", "assay_type": "functional"}, "Rattus norvegicus [10]": {"test_system": "Rattus norvegicus", "assay": "Antiinflammatory activity in Wistar rat assessed as inhibition of carrageenan-induced hind paw edema volume at 100 mg/kg, po administered 60 mins before carrageenan challenge after 6 hrs relative to control", "assay_type": "functional"}, "Rattus norvegicus [11]": {"test_system": "Rattus norvegicus", "assay": "Antipyretic activity in Wistar rat assessed as change in LPS-induced rectal temperature at 100 mg/kg, po administered 30 mins before LPS challenge after 4 hrs", "assay_type": "functional", "outline": "as §1"}, "Rattus norvegicus [12]": {"test_system": "Rattus norvegicus", "assay": "Toxicity in Wistar rat assessed as mortality at up to 1000 mg/kg, po after 24 hrs", "assay_type": "organism-based", "design": "dose 1000 mg/kg, route oral", "conditions": "in vivo"}, "Rattus norvegicus [13]": {"test_system": "Rattus norvegicus", "assay": "Antiinflammatory activity in Wistar rat assessed as inhibition of carrageenan-induced hind paw edema volume at 100 mg/kg, po administered 60 mins before carrageenan challenge after 4 hrs relative to control", "assay_type": "functional"}, "Rattus norvegicus [14]": {"test_system": "Rattus norvegicus", "assay": "Antiinflammatory activity in Wistar rat assessed as inhibition of carrageenan-induced hind paw edema volume at 100 mg/kg, po administered 60 mins before carrageenan challenge after 2 hrs relative to control", "assay_type": "functional"}, "Rattus norvegicus [15]": {"test_system": "Rattus norvegicus", "assay": "Antiarthritic activity in Albino rat assessed as inhibition of Freund's complete adjuvant-induced paw volume at 100 mg/kg, po administered for 14 days daily once starting a day before adjuvant challenge measured on day 13", "assay_type": "functional", "outline": "as §2"}, "Rattus norvegicus [16]": {"test_system": "Rattus norvegicus", "assay": "Antipyretic activity in Wistar rat assessed as change in LPS-induced rectal temperature at 100 mg/kg, po administered 30 mins before LPS challenge after 1 hr", "assay_type": "functional", "outline": "as §1"}, "Rattus norvegicus [17]": {"test_system": "Rattus norvegicus", "assay": "Antiinflammatory activity in Wistar rat assessed as inhibition of carrageenan-induced hind paw edema volume at 100 mg/kg, po administered 60 mins before carrageenan challenge after 3 hrs relative to control", "assay_type": "functional"}, "Rattus norvegicus [18]": {"test_system": "Rattus norvegicus", "assay": "Antipyretic activity in Wistar rat assessed as change in LPS-induced rectal temperature at 100 mg/kg, po administered 30 mins before LPS challenge after 7 hrs", "assay_type": "functional", "outline": "as §1"}, "Rattus norvegicus [19]": {"test_system": "Rattus norvegicus", "assay": "Antipyretic activity in Wistar rat assessed as change in LPS-induced rectal temperature at 100 mg/kg, po administered 30 mins before LPS challenge after 5 hrs", "assay_type": "functional", "outline": "as §1"}, "Rattus norvegicus [20]": {"test_system": "Rattus norvegicus", "assay": "Antiarthritic activity in Albino rat assessed as inhibition of Freund's complete adjuvant-induced paw volume at 100 mg/kg, po administered for 14 days daily once starting a day before adjuvant challenge measured on day 8", "assay_type": "functional", "outline": "as §2"}, "Rattus norvegicus [21]": {"test_system": "Rattus norvegicus", "assay": "Antiinflammatory activity in Wistar rat assessed as inhibition of carrageenan-induced hind paw edema volume at 100 mg/kg, po administered 60 mins before carrageenan challenge after 24 hrs relative to control", "assay_type": "functional"}}}
{"compound": "COc1cc2c(cc1OC)C(CC(=O)NC1CCCCC1)CC2", "note": "(configuration not stated)", "values": [{"measurement": "ED30", "setting": "Rattus norvegicus [1]", "value": 20, "unit": "mg/kg"}, {"measurement": "UI", "setting": "Rattus norvegicus [2]", "value": 0}, {"measurement": "Activity", "setting": "Rattus norvegicus [3]", "value": -0.67, "unit": "°C"}, {"measurement": "inhibition in vivo at 100 mg/kg", "setting": "Mus musculus", "value": 44.7, "unit": "%"}, {"measurement": "inhibition in vivo at 100 mg/kg", "setting": "Rattus norvegicus [4]", "value": 6.84, "unit": "g"}, {"measurement": "inhibition in vivo at 100 mg/kg", "setting": "Rattus norvegicus [5]", "value": 29, "unit": "%"}, {"measurement": "Activity", "setting": "Rattus norvegicus [6]", "value": 0.45, "unit": "°C"}, {"measurement": "Activity", "setting": "Rattus norvegicus [7]", "value": -1.26, "unit": "°C"}, {"measurement": "UI", "setting": "Rattus norvegicus [8]", "value": 0}, {"measurement": "inhibition in vivo at 100 mg/kg", "setting": "Rattus norvegicus [9]", "value": 50, "unit": "%"}, {"measurement": "inhibition in vivo at 100 mg/kg", "setting": "Rattus norvegicus [10]", "value": 48.1, "unit": "%"}, {"measurement": "Activity", "setting": "Rattus norvegicus [11]", "value": 0.05, "unit": "°C"}, {"measurement": "Activity", "setting": "Rattus norvegicus [12]", "value": "Non-toxic"}, {"measurement": "inhibition in vivo at 100 mg/kg", "setting": "Rattus norvegicus [13]", "value": 50, "unit": "%"}, {"measurement": "inhibition in vivo at 100 mg/kg", "setting": "Rattus norvegicus [14]", "value": 56, "unit": "%"}, {"measurement": "inhibition in vivo at 100 mg/kg", "setting": "Rattus norvegicus [15]", "value": 33.3, "unit": "%"}, {"measurement": "Activity", "setting": "Rattus norvegicus [16]", "value": -0.33, "unit": "°C"}, {"measurement": "inhibition in vivo at 100 mg/kg", "setting": "Rattus norvegicus [17]", "value": 49.3, "unit": "%"}, {"measurement": "Activity", "setting": "Rattus norvegicus [18]", "value": 0.43, "unit": "°C"}, {"measurement": "Activity", "setting": "Rattus norvegicus [19]", "value": 0.51, "unit": "°C"}, {"measurement": "inhibition in vivo at 100 mg/kg", "setting": "Rattus norvegicus [20]", "value": 31.8, "unit": "%"}, {"measurement": "inhibition in vivo at 100 mg/kg", "setting": "Rattus norvegicus [21]", "value": 53.3, "unit": "%"}]}
